≈ marks a conversion by molar mass, not a printed value. Calls of active or inactive are those of the source. No cut-off for these calls is given here.
Experiments:
[1] = target: Sodium channel protein type 9 subunit alpha (Homo sapiens, UniProt Q15858); assay: Inhibition of human NaV1.7 expressed in HEK293 cells by whole-cell voltage clamp assay; assay type: cell-based
How it was run: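 Human NaV1.7 α-subunit stably expressed in HEK293 cells. Currents were recorded by perforated whole-cell automated planar patch clamp (IonWorks Quattro) in D-PBS external solution with 5.5 mM glucose. Cells were held at −65 mV, and a train of eight 30 ms steps to −20 mV at 3 Hz was applied. Half-log serial dilutions were made in DMSO, giving 0.3% DMSO in the recording solution.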

[2] = target: Sodium channel protein type 5 subunit alpha (Homo sapiens, UniProt Q14524); assay: Inhibition of human NaV1.5 expressed in CHO cells by IonWorks assay; assay type: cell-based
[3] = target: Voltage-gated inwardly rectifying potassium channel KCNH2 (Homo sapiens, UniProt Q12809); assay: Inhibition of human ERG expressed in CHO cells by IonWorks HT assay; assay type: cell-based
[4] = Solubility of the compound; assay type: physicochemical
Liver microsomes [5] = assay: Intrinsic clearance in rat liver microsomes assessed per ug of protein; assay type: ADME, Microsome
Liver microsomes [6] = assay: Intrinsic clearance in human liver microsomes assessed per ug of protein; assay type: ADME, Microsome
Rattus norvegicus [7] = assay: Dose normalized AUC in Sprague-Dawley rat at 3 umol/kg, iv; assay type: ADME, organism-based; details: in vivo
How it was run: (§1)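 Rat pharmacokinetics used fasted male Sprague–Dawley rats, three animals per administration route per compound. The intravenous dose was 3 µmol/kg, with a separate oral arm.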

[8] = Volume of distribution at steady state in Sprague-Dawley rat at 3 umol/kg, iv; assay type: ADME, organism-based; details: in vivo, read-out: Vdss; how it was run: as §1
[9] = Half life in Sprague-Dawley rat at 3 umol/kg, iv; assay type: ADME, organism-based; details: in vivo; how it was run: as §1
[10] = Clearance in Sprague-Dawley rat at 3 umol/kg, iv; assay type: ADME, organism-based; details: in vivo; how it was run: as §1
Rattus norvegicus [11] = assay: Dose normalized AUC in Sprague-Dawley rat at 10 umol/kg, po; assay type: ADME, organism-based; details: in vivo; how it was run: as §1
[12] = Cmax in Sprague-Dawley rat at 10 umol/kg, po; assay type: ADME, organism-based; set-up: dose 10 umol/kg, route oral; details: in vivo; how it was run: as §1
[13] = Tmax in Sprague-Dawley rat at 10 umol/kg, po; assay type: ADME, organism-based; details: in vivo; how it was run: as §1
[14] = Half life in Sprague-Dawley rat at 10 umol/kg, po; assay type: ADME, organism-based; details: in vivo; how it was run: as §1
[15] = Oral bioavailability in Sprague-Dawley rat at 10 umol/kg; assay type: ADME, organism-based; details: in vivo; how it was run: as §1
Homo sapiens = organism: Homo sapiens; assay: Displacement of [3H]nitrobenzylthioinosine from adenosine transporter at 10 uM
Cannabinoid receptor 1 [16] = target: T1, Cannabinoid receptor 1 (Homo sapiens, UniProt P21554); assay: Displacement of [3H]SR141716A from CB1 receptor at 10 uM
[17] = target: T2, C-C chemokine receptor type 1 (Homo sapiens) (UniProt P32246); assay: Increase in [125I]MIP-1alpha binding to CCR1 at 10 uM
T2 sequence (whole entry): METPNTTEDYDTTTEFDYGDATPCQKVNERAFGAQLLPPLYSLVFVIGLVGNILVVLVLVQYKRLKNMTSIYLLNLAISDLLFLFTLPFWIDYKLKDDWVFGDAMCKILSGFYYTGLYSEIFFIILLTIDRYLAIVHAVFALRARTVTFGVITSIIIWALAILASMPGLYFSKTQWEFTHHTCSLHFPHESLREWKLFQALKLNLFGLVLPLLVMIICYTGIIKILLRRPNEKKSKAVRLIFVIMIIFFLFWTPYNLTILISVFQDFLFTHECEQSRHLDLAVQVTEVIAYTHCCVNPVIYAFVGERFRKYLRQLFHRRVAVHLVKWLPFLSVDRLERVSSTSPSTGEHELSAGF

[18] = Displacement of [3H]nitrobenzylthioinosine from adenosine transporter; set-up: species or system Homo sapiens
Cannabinoid receptor 1 [19] = target: T1, Cannabinoid receptor 1; assay: Displacement of [3H]SR141716A from CB1 receptor
Cannabinoid receptor 1 [20] = target: T1, Cannabinoid receptor 1; assay: Agonist activity at CB1 receptor by [35gammaS]GTP incorporation assay; assay type: functional
[21] = target: T3, 5-hydroxytryptamine receptor 1A (Homo sapiens) (UniProt P08908); assay: Activity at 5HT1A receptor
T3 sequence (whole entry): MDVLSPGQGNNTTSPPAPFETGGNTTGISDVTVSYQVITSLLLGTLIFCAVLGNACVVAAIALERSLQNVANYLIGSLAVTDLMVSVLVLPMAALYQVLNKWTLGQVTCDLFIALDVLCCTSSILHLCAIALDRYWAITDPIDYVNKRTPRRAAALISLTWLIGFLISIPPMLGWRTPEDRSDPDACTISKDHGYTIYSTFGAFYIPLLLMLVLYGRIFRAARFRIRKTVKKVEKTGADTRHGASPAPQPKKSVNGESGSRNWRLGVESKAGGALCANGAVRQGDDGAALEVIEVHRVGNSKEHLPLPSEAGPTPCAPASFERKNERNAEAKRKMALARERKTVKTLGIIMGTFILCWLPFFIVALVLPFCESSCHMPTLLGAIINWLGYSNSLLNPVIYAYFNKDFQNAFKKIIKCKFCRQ

[22] = target: 5-hydroxytryptamine receptor 1B (Homo sapiens) (UniProt P28222); assay: Activity at 5HT1B receptor
Rattus norvegicus [23] = assay: Antinociceptive activity in po dosed formalin-challenged Sprague-Dawley rat assessed as latency in paw licking during phase 1 administered 3 hrs prior to formalin-challenge measured up to 5 mins post formalin challenge; assay type: functional, organism-based
How it was run: (§2)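 Sprague–Dawley rats (n = 9/group) were dosed by oral gavage 3 h before formalin, at 0, 19, 49 and 99 µmol/kg, as a nanosuspension in 1% PVP K30/0.2% SDS. Formalin was 100 µL of 2.0% injected s.c. into the dorsal left hind paw. Paw-licking time was scored over 35 min: phase 1 at 0–5 min, phase 2 at 15–35 min. Results were given as % of vehicle, with total plasma concentration as mean SD. Statistics were one-way ANOVA, then unpaired one-tailed t-test.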

Rattus norvegicus [24] = assay: Antinociceptive activity in formalin-challenged Sprague-Dawley rat assessed as latency in paw licking during phase 1 at 49 umol/kg, po administered 3 hrs prior to formalin-challenge measured up to 5 mins post formalin challenge relative to control; assay type: functional; how it was run: as §2
Plasma = assay: Plasma concentration in formalin-challenged Sprague-Dawley rat at 49 umol/kg, po administered 3 hrs prior to formalin-challenge measured up to 5 mins post formalin challenge; assay type: ADME, organism-based; details: in vivo; how it was run: as §2
Rattus norvegicus [25] = assay: Antinociceptive activity in formalin-challenged Sprague-Dawley rat assessed as latency in paw licking during phase 2 at […], po administered 3 hrs prior to formalin-challenge measured up to 15 to 35 mins post formalin challenge; assay type: functional, organism-based; how it was run: as §2

T1 sequence (P21554 whole entry): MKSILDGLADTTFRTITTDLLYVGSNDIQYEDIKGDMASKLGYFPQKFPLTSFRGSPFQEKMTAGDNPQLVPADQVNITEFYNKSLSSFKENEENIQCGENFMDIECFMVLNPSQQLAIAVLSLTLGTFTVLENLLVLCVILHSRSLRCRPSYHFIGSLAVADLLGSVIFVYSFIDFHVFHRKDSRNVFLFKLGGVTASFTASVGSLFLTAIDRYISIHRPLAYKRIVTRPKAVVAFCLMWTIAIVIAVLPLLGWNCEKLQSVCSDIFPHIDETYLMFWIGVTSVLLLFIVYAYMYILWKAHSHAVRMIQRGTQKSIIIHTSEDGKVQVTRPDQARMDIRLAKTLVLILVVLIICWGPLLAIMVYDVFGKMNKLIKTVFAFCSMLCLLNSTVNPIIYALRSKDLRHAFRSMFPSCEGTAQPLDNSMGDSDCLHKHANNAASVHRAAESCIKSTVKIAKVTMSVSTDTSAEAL
Sequence of Sodium channel protein type 5 subunit alpha (Q14524 whole entry): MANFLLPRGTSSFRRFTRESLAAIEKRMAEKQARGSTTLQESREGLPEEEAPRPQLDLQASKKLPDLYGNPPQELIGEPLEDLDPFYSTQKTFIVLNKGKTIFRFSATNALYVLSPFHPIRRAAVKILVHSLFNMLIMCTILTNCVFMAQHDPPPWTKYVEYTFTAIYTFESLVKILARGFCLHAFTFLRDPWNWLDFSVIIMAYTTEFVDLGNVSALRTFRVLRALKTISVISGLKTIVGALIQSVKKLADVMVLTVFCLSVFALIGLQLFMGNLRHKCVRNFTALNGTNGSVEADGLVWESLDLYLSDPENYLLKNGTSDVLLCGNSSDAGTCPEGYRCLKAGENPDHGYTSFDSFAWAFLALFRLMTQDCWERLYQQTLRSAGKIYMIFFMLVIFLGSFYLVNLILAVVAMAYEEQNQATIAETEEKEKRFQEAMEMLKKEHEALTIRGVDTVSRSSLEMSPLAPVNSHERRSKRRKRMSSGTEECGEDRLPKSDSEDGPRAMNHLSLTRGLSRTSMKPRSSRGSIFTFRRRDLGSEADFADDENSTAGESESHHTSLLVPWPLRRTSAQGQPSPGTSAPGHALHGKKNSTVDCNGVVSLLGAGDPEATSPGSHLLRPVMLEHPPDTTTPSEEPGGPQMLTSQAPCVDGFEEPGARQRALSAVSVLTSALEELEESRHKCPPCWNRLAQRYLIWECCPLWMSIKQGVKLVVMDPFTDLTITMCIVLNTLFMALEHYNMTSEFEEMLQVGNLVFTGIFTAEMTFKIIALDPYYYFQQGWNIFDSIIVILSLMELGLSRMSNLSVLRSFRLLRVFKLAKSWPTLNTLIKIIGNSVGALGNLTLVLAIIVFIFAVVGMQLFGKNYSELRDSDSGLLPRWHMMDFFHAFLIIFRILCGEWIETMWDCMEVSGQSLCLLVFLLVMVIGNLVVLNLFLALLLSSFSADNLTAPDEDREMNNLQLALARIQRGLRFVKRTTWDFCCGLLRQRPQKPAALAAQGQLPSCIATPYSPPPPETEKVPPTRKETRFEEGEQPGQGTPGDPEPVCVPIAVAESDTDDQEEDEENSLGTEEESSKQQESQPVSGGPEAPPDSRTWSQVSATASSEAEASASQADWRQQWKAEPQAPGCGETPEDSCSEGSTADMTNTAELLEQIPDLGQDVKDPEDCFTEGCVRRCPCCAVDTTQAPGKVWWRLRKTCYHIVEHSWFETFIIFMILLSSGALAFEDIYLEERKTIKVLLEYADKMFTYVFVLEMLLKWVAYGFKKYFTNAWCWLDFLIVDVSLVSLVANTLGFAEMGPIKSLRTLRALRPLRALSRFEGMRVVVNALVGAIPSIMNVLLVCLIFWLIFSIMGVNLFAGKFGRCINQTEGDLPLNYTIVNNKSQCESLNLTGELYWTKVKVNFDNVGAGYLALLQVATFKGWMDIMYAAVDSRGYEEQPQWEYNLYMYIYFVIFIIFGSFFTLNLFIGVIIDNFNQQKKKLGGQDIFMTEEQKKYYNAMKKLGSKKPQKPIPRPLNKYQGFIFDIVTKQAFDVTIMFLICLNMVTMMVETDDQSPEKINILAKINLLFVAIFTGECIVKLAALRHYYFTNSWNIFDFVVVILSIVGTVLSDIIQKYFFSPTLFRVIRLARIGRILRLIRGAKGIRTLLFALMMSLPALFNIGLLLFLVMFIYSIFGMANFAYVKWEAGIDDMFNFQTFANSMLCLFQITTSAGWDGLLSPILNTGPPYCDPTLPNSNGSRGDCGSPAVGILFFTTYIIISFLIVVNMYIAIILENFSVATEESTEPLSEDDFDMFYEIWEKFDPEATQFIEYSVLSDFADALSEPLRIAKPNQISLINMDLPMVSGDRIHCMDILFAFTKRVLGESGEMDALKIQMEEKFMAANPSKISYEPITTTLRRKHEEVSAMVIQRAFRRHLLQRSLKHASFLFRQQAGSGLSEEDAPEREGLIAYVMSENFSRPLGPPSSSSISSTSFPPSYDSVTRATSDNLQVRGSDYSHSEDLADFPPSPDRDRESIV
Sequence of 5-hydroxytryptamine receptor 1B (Homo sapiens) (P28222 whole entry): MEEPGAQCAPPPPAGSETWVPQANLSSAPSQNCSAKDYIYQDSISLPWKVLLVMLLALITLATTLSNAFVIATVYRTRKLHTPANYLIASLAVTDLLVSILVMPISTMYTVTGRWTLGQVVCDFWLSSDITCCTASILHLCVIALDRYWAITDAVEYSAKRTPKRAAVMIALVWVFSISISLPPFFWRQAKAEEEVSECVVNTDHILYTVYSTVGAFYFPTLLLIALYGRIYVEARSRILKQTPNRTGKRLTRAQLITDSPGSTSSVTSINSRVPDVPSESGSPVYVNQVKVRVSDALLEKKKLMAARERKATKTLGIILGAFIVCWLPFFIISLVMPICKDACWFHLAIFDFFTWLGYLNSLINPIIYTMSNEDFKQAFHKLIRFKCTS
Sequence of Voltage-gated inwardly rectifying potassium channel KCNH2 (Q12809 whole entry): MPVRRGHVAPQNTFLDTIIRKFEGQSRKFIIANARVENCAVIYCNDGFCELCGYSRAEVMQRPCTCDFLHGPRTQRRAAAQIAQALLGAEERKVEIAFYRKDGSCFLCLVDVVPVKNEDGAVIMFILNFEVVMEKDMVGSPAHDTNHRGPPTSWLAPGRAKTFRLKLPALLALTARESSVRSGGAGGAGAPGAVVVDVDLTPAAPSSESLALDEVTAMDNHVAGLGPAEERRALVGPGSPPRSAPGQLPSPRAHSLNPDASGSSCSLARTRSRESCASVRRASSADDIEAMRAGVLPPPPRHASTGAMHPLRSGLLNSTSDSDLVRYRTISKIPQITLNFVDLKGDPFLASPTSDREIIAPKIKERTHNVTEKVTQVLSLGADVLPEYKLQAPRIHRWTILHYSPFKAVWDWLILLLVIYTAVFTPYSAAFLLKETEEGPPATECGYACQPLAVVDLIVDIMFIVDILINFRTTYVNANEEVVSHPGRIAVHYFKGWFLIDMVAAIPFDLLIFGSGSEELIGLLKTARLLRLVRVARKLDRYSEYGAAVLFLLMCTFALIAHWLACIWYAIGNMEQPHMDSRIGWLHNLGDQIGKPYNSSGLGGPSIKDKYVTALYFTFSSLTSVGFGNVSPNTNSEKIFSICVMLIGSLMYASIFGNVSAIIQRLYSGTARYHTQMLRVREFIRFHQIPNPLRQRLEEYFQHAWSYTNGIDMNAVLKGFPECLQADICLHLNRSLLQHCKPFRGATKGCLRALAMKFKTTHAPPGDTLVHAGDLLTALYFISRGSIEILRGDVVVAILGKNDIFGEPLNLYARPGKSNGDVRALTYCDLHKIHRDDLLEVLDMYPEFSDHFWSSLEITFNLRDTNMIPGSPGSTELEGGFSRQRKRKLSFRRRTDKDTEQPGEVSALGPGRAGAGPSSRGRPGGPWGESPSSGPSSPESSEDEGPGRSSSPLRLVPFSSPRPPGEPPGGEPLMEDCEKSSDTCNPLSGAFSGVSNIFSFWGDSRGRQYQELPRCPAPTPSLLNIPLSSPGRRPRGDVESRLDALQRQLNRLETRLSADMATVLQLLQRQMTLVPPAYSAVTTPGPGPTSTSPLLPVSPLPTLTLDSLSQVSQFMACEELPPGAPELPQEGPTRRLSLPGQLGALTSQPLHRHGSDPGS

- IC50 [1]: 0.0794 µM
- solubility [4]: 34 µM (≈ 16.1 µg/mL)
- CLint (Liver microsomes [5]): < 10 µL/min/mg
- CLint (Liver microsomes [6]): < 10 µL/min/mg
- AUC/dose (Rattus norvegicus [7]): 0.6 kg·h/L
- Vd [8]: 4.2 L/kg
- half-life [9]: 2.2 h
- clearance [10]: 25 mL/min/kg
- AUC/dose (Rattus norvegicus [11]): 0.3 kg·h/L
- Cmax [12]: 300 nM
- Tmax [13]: 2.5 h
- half-life [14]: 4.8 h
- bioavailability [15]: 44%
- inhibition (Homo sapiens): 66%
- inhibition (Cannabinoid receptor 1 [16]): 55%
- Activity [17]: 127%
- IC50 [18]: 1.8 µM
- IC50 (Cannabinoid receptor 1 [19]): 5 µM
- Activity (Cannabinoid receptor 1 [20]): inactive
- Activity [21]: inactive
- Activity [22]: inactive
- concentration (Plasma): 5000 nM
Compound: COc1cnc(-c2cccc3c2C[C@H](NC(=O)c2ccc(COCC(F)(F)F)nc2)CO3)cn1
- IC50 [2]: 12.6 µM
- IC50 [3]: 12.6 µM
- Activity (Rattus norvegicus [23]): Dose-dependent effect
- Activity (Rattus norvegicus [24]): 66%
- Activity (Rattus norvegicus [25]): inactive

Reference: ChEMBL document CHEMBL2069242, “Structure and activity relationship in the (S)-N-chroman-3-ylcarboxamide series of voltage-gated sodium channel blockers” (Bioorg Med Chem Lett, 2012)
